From ChEMBL document CHEMBL5325402, “Exploration of novel hexahydropyrrolo[1,2-e]imidazol-1-one derivatives as antiviral agents against ZIKV and USUV” (Eur J Med Chem, 2023)
Converted amounts (≈) assume the structure as drawn. The source made the active and inactive calls. The rule behind the calls is not given here.

Columns and labels:
[1] = test system: Zika virus; experiment: Antiviral activity against ZIKV MR766 infected in African green monkey Vero cells assessed as titer reduction in viral progeny production at 15 uM treated for 2 hrs followed by virus removal and subsequent addition of medium containing compound measured after 48 hrs by plaque reduction assay; type: functional, organism-based; conditions: time 50.0 hrs
How it was run: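 Vero cells seeded 6.5 × 10^4/well, exposed in duplicate for 2 h at 37 °C to virus (MOI 0.1) mixed with compound at 5 or 15 μM. After three washes, medium containing compound was added for 48 h. Supernatants were clarified and titred on Vero by focus reduction (USUV, FFU/ml) or plaque assay (ZIKV, PFU/ml). DMSO-matched infected controls; mean of three experiments.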

[2] = test system: Zika virus; experiment: Antiviral activity against ZIKV MR766 infected in African green monkey Vero cells assessed as viral growth inhibition at 0.13 to 100 uM treated immediately after viral infection for 30 hrs by time of addition assay; type: functional, organism-based; conditions: dose 0.13-100 µM
How it was run: (§1)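 Time-of-addition assay in Vero. Serial dilutions (100 to 0.13 μM) were added to cells 24 h or 2 h before infection, during the 2 h infection, or post-infection for 24 h (USUV) or 30 h (ZIKV). Cells were fixed in cold acetone-methanol (50:50) and infected cells detected by indirect immunostaining. EC50/EC90 came from variable-slope sigmoidal fits; mean of three independent experiments.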

[3] = Cytotoxicity against human A549 cells infected with ZIKV MR766 pretreated with virus for 1 hr followed by infection of cells with compound treated-virus for 30 hrs by MTS assay; type: toxicity, cell-based
How it was run: (§2)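 MTS viability assay. Cells were treated under the same conditions as the antiviral assays. Absorbance was expressed as % of medium-only cells, and CC50 was derived from the curve. Seeding densities were 1.2 × 10^4/well for Vero, 1.3 × 10^4/well for A549 and 1.6 × 10^4/well for Huh7. DMEM with 2% FBS.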

[4] = test system: Zika virus; experiment: Antiviral activity against ZIKV MR766 infected in human A549 cells assessed as reduction in viral replication pretreated with virus for 1 hr followed by infection of cells with compound treated-virus for 30 hrs by focus reduction assay; type: functional, organism-based; conditions: for EC90: time 31 hrs
How it was run: (§3)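 Dose-response: serial dilutions (100 to 0.13 μM) preincubated 1 h at 37 °C with virus (MOI 0.02), then added to cells for 20 h (USUV) or 30 h (ZIKV) in 2% FBS DMEM. Cells per well: Vero 1.2 × 10^4, A549 1.3 × 10^4, Huh7 1.6 × 10^4. Foci immunostained and counted. EC50/EC90 fitted by variable-slope sigmoidal curve, mean of three independent experiments.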

[5] = test system: Usutu virus; experiment: Antiviral activity against USUV 3345 isolate Arb276 infected in African green monkey Vero cells assessed as viral growth inhibition at 11 to 100 uM pretreated with virus for 1 hr followed by infection of cells with compound treated-virus for 20 hrs by focus reduction assay relative to control; type: functional; conditions: dose 11-100 µM, time 21 hrs
How it was run: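 Virus (MOI 0.02) preincubated with compound 1 h at 37 °C, then mixture put on Vero cells (1.2 × 10^4/well, seeded the day before) in DMEM with 2% FBS for 30 h (ZIKV) or 20 h (USUV) at 37 °C. Fixed in cold acetone-methanol, foci immunostained with anti-flavivirus E 4G2 antibody and counted. % infection is relative to DMSO-treated wells. Screen used 100, 33 and 11 μM.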

[6] = test system: Zika virus; experiment: Antiviral activity against ZIKV MR766 infected in African green monkey Vero cells assessed as viral growth inhibition at 0.13 to 100 uM treated immediately after viral infection for 2 hrs by time of addition assay; type: functional, organism-based; conditions: dose 0.13-100 µM, in the assay text read “during viral infection” for “immediately after viral infection”; how it was run: as §1
[7] = Cytotoxicity against human Huh-7 cells infected with ZIKV MR766 pretreated with virus for 1 hr followed by infection of cells with compound treated-virus for 30 hrs by MTS assay; type: toxicity, cell-based; how it was run: as §2
[8] = test system: Usutu virus; experiment: Antiviral activity against USUV 3345 isolate Arb276 infected in African green monkey Vero cells assessed as viral growth inhibition at 0.13 to 100 uM treated immediately after viral infection for 2 hrs by time of addition assay; type: functional, organism-based; conditions: dose 0.13-100 µM, in the assay text read “during viral infection” for “immediately after viral infection”; how it was run: as §1
[9] = test system: Usutu virus; experiment: Antiviral activity against USUV 3345 isolate Arb276 infected in African green monkey Vero cells assessed as viral growth inhibition at 0.13 to 100 uM pretreated with cells 2 hrs prior to viral infection by time of addition assay; type: functional, organism-based; conditions: dose 0.13-100 µM; how it was run: as §1
[10] = Cytotoxicity against human Huh-7 cells infected with USUV 3345 isolate Arb276 pretreated with virus for 1 hr followed by infection of cells with compound treated-virus for 20 hrs by MTS assay; type: toxicity, cell-based; how it was run: as §2
[11] = Selectivity ratio of EC50 for antiviral activity against ZIKV MR766 infected in African green monkey Vero cells pretreated with cells 24 hrs prior to viral infection to EC50 for antiviral activity against ZIKV MR766 infected in African green monkey Vero cells treated immediately after viral infection for 30 hrs; type: functional, Zika virus
How it was run: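 Time of addition: serial dilutions (100 to 0.13 μM) put on cells either 24 h before infection or after infection for 30 h (ZIKV). Infected cells fixed in acetone-methanol and immunostained. EC50 computed for each treatment condition by sigmoidal fit; the ratio compares the two EC50s.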

[12] = test system: Usutu virus; experiment: Antiviral activity against USUV 3345 isolate Arb276 infected in human Huh-7 cells assessed as reduction in viral replication pretreated with virus for 1 hr followed by infection of cells with compound treated-virus for 20 hrs by focus reduction assay; type: functional, organism-based; conditions: Usutu virus, 3345, Huh-7; for EC90: time 21 hrs; how it was run: as §3
[13] = test system: Usutu virus; experiment: Antiviral activity against USUV 3345 isolate Arb276 infected in African green monkey Vero cells assessed as reduction in viral replication pretreated with virus for 1 hr followed by infection of cells with compound treated-virus for 20 hrs by focus reduction assay; type: functional, organism-based; conditions: Usutu virus, 3345, Vero; for EC90: time 21 hrs
[14] = Cytotoxicity against human A549 cells infected with USUV 3345 isolate Arb276 pretreated with virus for 1 hr followed by infection of cells with compound treated-virus for 20 hrs by MTS assay; type: toxicity, cell-based; how it was run: as §2
[15] = test system: Zika virus; experiment: Antiviral activity against ZIKV MR766 infected in African green monkey Vero cells assessed as reduction in viral replication pretreated with virus for 1 hr followed by infection of cells with compound treated-virus for 30 hrs by focus reduction assay; type: functional, organism-based; conditions: for EC90: time 31 hrs
[16] = test system: Usutu virus; experiment: Antiviral activity against USUV 3345 isolate Arb276 infected in human A549 cells assessed as reduction in viral replication pretreated with virus for 1 hr followed by infection of cells with compound treated-virus for 20 hrs by focus reduction assay; type: functional, organism-based; conditions: Usutu virus, 3345, A549; for EC90: time 21 hrs; how it was run: as §3
[17] = test system: Usutu virus; experiment: Antiviral activity against USUV 3345 isolate Arb276 infected in African green monkey Vero cells assessed as viral growth inhibition at 0.13 to 100 uM pretreated with cells 24 hrs prior to viral infection by time of addition assay; type: functional, organism-based; conditions: dose 0.13-100 µM; how it was run: as §1
[18] = Selectivity index, ratio of CC50 for African green monkey Vero cells infected with ZIKV MR766 to EC50 for ZIKV MR766 infected in African green monkey Vero cells; type: toxicity, cell-based; conditions: read-out: Ratio CC50/EC50
[19] = test system: Zika virus; experiment: Antiviral activity against ZIKV MR766 infected in African green monkey Vero cells assessed as viral growth inhibition at 0.13 to 100 uM pretreated with cells 24 hrs prior to viral infection by time of addition assay; type: functional, organism-based; conditions: dose 0.13-100 µM; how it was run: as §1
[20] = Solubility in DMSO at 25 degreeC; type: physicochemical

With `O=C1[C@@H]2CCCN2[C@@H](c2ccc([C@H]3C[C@@H](O)[C@@H](CO)O3)cc2)N1c1ccc([N+](=O)[O-])cc1` the Activity [1] was “Active”, the Activity [2] was “Active” and the CC50 at 31 h [3] was > 500 µM. For the same molecule, the EC50 [4] was 3.95 µM, the EC90 [4] was 10.9 µM and the “inhibition (INH)” value [5] was 100%. For the same molecule, the Activity [6] was “inactive”, the CC50 at 31 h [7] was > 500 µM and the Activity [8] was “inactive”. The Activity [9] was “inactive”, the CC50 at 21 h [10] was > 500 µM and the “Ratio EC50” value [11] was 5. For the same molecule, the EC50 [12] was 3.91 µM, the EC90 [12] was 5.77 µM and the EC50 [13] was 2.53 µM. The EC90 [13] was 3.89 µM, the CC50 at 21 h [14] was > 500 µM and the EC50 [15] was 7.96 µM. The EC90 [15] was 12.3 µM, the EC50 [16] was 6.42 µM and the EC90 [16] was 12 µM. The Activity [17] was “Active”, the selectivity ratio [18] was > 63 and the Activity [19] was “Active”. For the same molecule, the solubility [20] was 96 mg/mL (≈ 218 mM).

For `O=C1C[C@H](c2ccc([C@H]3N(c4ccc([N+](=O)[O-])cc4)C(=O)[C@@H]4CCCN43)cc2)O[C@@H]1CO`, the Activity [1] was “Active”, the Activity [2] was “Active” and the CC50 at 31 h [3] was > 500 µM. For the same molecule, the EC50 [4] was 3.8 µM, the EC90 [4] was 10.2 µM and the “inhibition (INH)” value [5] was 100%. For the same molecule, the Activity [6] was “inactive”, the CC50 at 31 h [7] was > 500 µM and the Activity [8] was “inactive”. For the same molecule, the Activity [9] was “inactive”, the CC50 at 21 h [10] was > 500 µM and the “Ratio EC50” value [11] was 5. The EC50 [12] was 4 µM, the EC90 [12] was 6.28 µM and the EC50 [13] was 2.76 µM. For the same molecule, the EC90 [13] was 4.34 µM, the CC50 at 21 h [14] was > 500 µM and the EC50 [15] was 9.73 µM. It also gave an EC90 [15] of 15.4 µM, an EC50 [16] of 6.82 µM and an EC90 [16] of 15.2 µM. The Activity [17] was “Active”, the selectivity ratio [18] was > 51 and the Activity [19] was “Active”. The solubility [20] was 130 mg/mL (≈ 297 mM).
